Measured values as given in ChEMBL document CHEMBL4715918, “Syntheses and evaluation of acridone-naphthalimide derivatives for regulating oncogene PDGFR-β expression” (Bioorg Med Chem, 2021).

Assays:
MCF7 [1] = assay: Induction apoptosis in human MCF7 cells assessed as early apoptotic cells at 5 uM incubated for 24 hrs by Annexin-FTTC/PI staining based flow cytometric analysis (reference value: 0.28%); type: functional
MCF7 [2] = assay: Inhibition of colony formation in human MCF7 cells after 7 days by crystal staining based assay; type: functional, cell-based; settings: dose 0.3125-2.5 µM, time 7.0 day
Outline: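 MCF-7 cells were seeded at 1,000/well and grown 24 h, then exposed 7 days to 2.5, 1.25, 0.625, 0.3125 μM compound or DMSO. Colonies were fixed in methanol, stained with crystal violet and imaged.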

[3] = Toxicity in nude BALB/c mouse xenografted with human MCF7 cells assessed as reduction in body weight at 2.5 to 10 mg/kg, ip administered for 34 days; type: organism-based; settings: in vivo, 816 h, dose 2.5-10 mg/kg, time 34 day
Outline: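 Nude BALB/c females bearing subcutaneous MCF-7 xenografts were dosed ip once daily for 34 days at 2.5, 5.0 or 10 mg/kg, with saline vehicle (100 µL) as control. Body weight was recorded every 2 days. After euthanasia by cervical dislocation, heart, liver, spleen and kidney were removed and weighed.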

Quadruplex DNA = assay: Binding affinity to FAM-labeled 5'-biotin-d [GCTGGGAGAAGGGGGGGCGGCGGGGCAGGGAGGGTGGACGC]-3' G4-quadruplex DNA (unknown origin) by microscale thermophoresis assay; type: nucleic-acid assay
Outline: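 Microscale thermophoresis with DNA held constant at 1 µM. Compound serially diluted 3:4 from 10 µM over 12 points. Samples run in standard glass capillaries with LED and laser power both at 20%. KD derived by fitting.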

[4] = Toxicity in nude BALB/c mouse xenografted with human MCF7 cells assessed as lung weight at 2.5 to 10 mg/kg, ip administered for 34 days; type: organism-based; settings: in vivo, 816 h, dose 2.5-10 mg/kg, time 34 day

Kd (Quadruplex DNA): 6.11 µM
SMILES: Cc1ccc2c(c1)c(=O)c1cc(C(=O)NCCCN(C)CCCN3C(=O)c4cccc5c(N6CCN(C)CC6)ccc(c45)C3=O)ccc1n2-c1ccc(C(=O)NCCCN(C)CCCN2C(=O)c3cccc4c(N5CCN(C)CC5)ccc(c34)C2=O)cc1
Activity (MCF7 [1]): 33.5%
inhibition (MCF7 [2]): Dose-dependent effect
Activity [3]: Non-Toxic
Activity [4]: Non-Toxic
